Test results taken from ChEMBL document CHEMBL3822375, “Preclinical Characterization of 3β-(N-Acetyl l-cysteine methyl ester)-2aβ,3-dihydrogaliellalactone (GPA512), a Prodrug of a Direct STAT3 Inhibitor for the Treatment of Prostate Cancer” (J Med Chem, 2016).
In brackets after ≈: the same amount, converted by molar mass. Values belong to the molecule of their own block, whether it stands above or below them. Activity calls are given as the source filed them. The rule behind the calls is not given here.

Columns and labels:
[1] = test system: Mus musculus; test: Cmax in mouse plasma assessed as galiellalactone level at 10 mg/kg, po by LC-MS/MS analysis; assay type: ADME, organism-based; design: dose 10 mg/kg, route oral; conditions: in vivo
Procedure, shortened: (§1)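 Single dose to mice; oral, iv or ip as listed, in 5% DMSO/50 mM citrate buffer pH 4.0 (dosing solutions 0.5, 2 or 5 mg/mL). Oral dosing at 20 mL/kg. Terminal blood under barbiturate anaesthesia at eight time-points to 8 h, n=3 mice per time-point, EDTA plasma. Acetonitrile precipitation with internal standard, LC-MS/MS against plasma calibration lines. Non-compartmental analysis on mean data, trapezoidal AUC.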

[2] = test system: Mus musculus; test: AUC (0 to infinity) in mouse plasma assessed as galiellalactone level at 10 mg/kg, po by LC-MS/MS analysis; assay type: ADME, organism-based; design: dose 10 mg/kg, route oral, time infinity; conditions: in vivo; procedure, shortened: as §1
[3] = test system: Mus musculus; test: Tmax in mouse plasma assessed as galiellalactone level at 10 mg/kg, po by LC-MS/MS analysis; assay type: ADME, organism-based; conditions: in vivo
[4] = test system: Mus musculus; test: AUC (0 to t) in mouse plasma assessed as galiellalactone level at 10 mg/kg, po by LC-MS/MS analysis; assay type: ADME, organism-based; conditions: in vivo; procedure, shortened: as §1
[5] = test system: Mus musculus; test: Apparent half life in mouse plasma assessed as galiellalactone level at 10 mg/kg, po by LC-MS/MS analysis; assay type: ADME, organism-based; conditions: in vivo; procedure, shortened: as §1
[6] = Chemical stability of the compound in phosphate buffer saline assessed as half life at 10 uM at pH 7.4 by LC-MS/MS analysis; assay type: physicochemical; conditions: phosphate buffered saline
Procedure, shortened: (§2)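 Compound diluted from DMSO (or methanol) stock to 10 µM, 2% solvent final, n=2. Matrix was 0.1 M PBS pH 7.4, or […] HCl with 2 mg/mL NaCl adjusted to pH 1.2. Mixed on a shaker; sampled at nominal 5, 15, 30 and 60 min plus T=0. LC-MS/MS with internal standard; % remaining relative to T=0. Formation of parent also monitored.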

[7] = Antiproliferative activity against human DU145 cells after 72 hrs by WST-1 proliferation assay; assay type: functional, cell-based; conditions: DU-145, 72 h
Procedure, shortened: (§3)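 Cells in RPMI-1640 (DU145, LNCaP, LNCaP-IL6+) or HAM's F-12 (PC3) with 10% FBS. DU145 and LNCaP-IL6+ seeded at 2 000 cells/well, LNCaP and PC3 at 5 000 cells/well, adhered 24 h, then exposed to compound for 72 h. WST-1 absorbance read at 450 nm with 630 nm reference. Background subtracted; expressed as percent of untreated cells.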

[8] = Tmax in mouse plasma at 5 mg/kg, ip by LC-MS/MS analysis; assay type: ADME, organism-based
[9] = test system: LNCaP; test: Antiproliferative activity against human LNCAP cells at 3 uM after 72 hrs by WST-1 proliferation assay; assay type: functional, cell-based; procedure, shortened: as §3
[10] = test system: Mus musculus; test: AUC (0 to infinity) in mouse plasma at 5 mg/kg, ip by LC-MS/MS analysis; assay type: ADME, organism-based; design: dose 5 mg/kg, route intraperitoneal, time infinity; conditions: in vivo; procedure, shortened: as §1
[11] = test system: Mus musculus; test: AUC (0 to t) in mouse plasma at 5 mg/kg, ip by LC-MS/MS analysis; assay type: ADME, organism-based; conditions: in vivo; procedure, shortened: as §1
[12] = Clearance in mouse plasma at 1.25 mg/kg, iv by LC-MS/MS analysis; assay type: ADME, organism-based; procedure, shortened: as §1
[13] = Apparent half life in mouse plasma at 5 mg/kg, ip; assay type: ADME, organism-based
[14] = test system: Mus musculus; test: AUC (0 to infinity) in mouse plasma at 10 mg/kg, po by LC-MS/MS analysis; assay type: ADME, organism-based; design: dose 10 mg/kg, route oral, time infinity; conditions: in vivo; procedure, shortened: as §1
[15] = Apparent half life in mouse plasma at 1.25 mg/kg, iv by LC-MS/MS analysis; assay type: ADME, organism-based; conditions: read-out: t1/2(app); procedure, shortened: as §1
[16] = Cmax in mouse plasma at 1.25 mg/kg, iv by LC-MS/MS analysis; assay type: ADME, organism-based; design: dose 1.25 mg/kg, route intravenous; procedure, shortened: as §1
[17] = test system: PC-3; test: Cytotoxicity against human PC3 cells assessed as inhibition of cell viability at 3 uM after 72 hrs by WST-1 proliferation assay; assay type: functional, cell-based; procedure, shortened: as §3
[18] = test system: DU-145; test: Antiproliferative activity against human DU145 cells expressing pSTAT3 at 3 uM after 72 hrs by WST-1 proliferation assay; assay type: functional, cell-based; procedure, shortened: as §3
[19] = Stability of compound assessed as compound disappearance measured after 2 hrs by LC-MS/MS analysis; assay type: physicochemical
[20] = test system: LNCaP; test: Cytotoxicity against human LNCAP cells assessed as inhibition of cell viability at 3 uM after 72 hrs by WST-1 proliferation assay; assay type: functional, cell-based; procedure, shortened: as §3
[21] = Efflux ratio of apparent permeability across apical to basolateral side over basolateral to apical side in human Caco2 cells at 20 uM measured after 120 mins by UPLC-MS/MS analysis; assay type: ADME, cell-based; conditions: caco-2, 2 h
Procedure, shortened: (§4)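 Caco-2 monolayers in Hanks' balanced salt solution with 10 mM Hepes, pH 7.4. Apical and basolateral transport measured at 20 µM test item. Both compartments sampled at 0, 60 and 120 min and analysed by UPLC-MS/MS.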

[22] = test system: DU-145; test: Cytotoxicity against human DU145 cells expressing pSTAT3 assessed as inhibition of cell viability at 3 uM after 72 hrs by WST-1 proliferation assay; assay type: functional, cell-based; procedure, shortened: as §3
[23] = test system: Mus musculus; test: AUC (0 to t) in mouse plasma at 10 mg/kg, po by LC-MS/MS analysis; assay type: ADME, organism-based; conditions: in vivo; procedure, shortened: as §1
[24] = test system: Mus musculus; test: AUC (0 to infinity) in mouse plasma at 1.25 mg/kg, iv by LC-MS/MS analysis; assay type: ADME, organism-based; design: dose 1.25 mg/kg, time infinity, route intravenous; conditions: in vivo; procedure, shortened: as §1
[25] = Solubility of the compound in phosphate buffer saline at pH 7.4 by LC-MS analysis; assay type: physicochemical; conditions: phosphate buffered saline
[26] = Drug metabolism in S9 intestinal fraction (unknown origin) assessed as glutathione conjugate formation; assay type: ADME
[27] = test system: Mus musculus; test: AUC (0 to t) in mouse plasma at 1.25 mg/kg, iv by LC-MS/MS analysis; assay type: ADME, organism-based; conditions: in vivo; procedure, shortened: as §1
[28] = Tmax in mouse plasma at 1.25 mg/kg, iv by LC-MS/MS analysis; assay type: ADME, organism-based
[29] = test system: LNCaP; test: Cytotoxicity against human LNCAP cells expressing IL6 and pSTAT3 assessed as inhibition of cell viability at 3 uM after 72 hrs by WST-1 proliferation assay; assay type: functional, cell-based; procedure, shortened: as §3
[30] = test system: LNCaP; test: Antiproliferative activity against human LNCAP cells expressing IL6 and pSTAT3 at 3 uM after 72 hrs by WST-1 proliferation assay; assay type: functional, cell-based; procedure, shortened: as §3
[31] = test system: PC-3; test: Antiproliferative activity against human PC3 cells at 3 uM after 72 hrs by WST-1 proliferation assay; assay type: functional, cell-based; procedure, shortened: as §3
[32] = Cmax in mouse plasma at 5 mg/kg, ip by LC-MS/MS analysis; assay type: ADME, organism-based; design: dose 5 mg/kg, route intraperitoneal; procedure, shortened: as §1
[33] = Apparent permeability from apical to basolateral side in human Caco2 cells at 20 uM measured after 120 mins by UPLC-MS/MS analysis; assay type: ADME, cell-based; conditions: Caco-2; procedure, shortened: as §4
[34] = Half life in mouse plasma by LC-MS/MS analysis; assay type: ADME, cell-free
[35] = Half life in mouse plasma at 5 uM by LC-MS/MS analysis; assay type: ADME, cell-free
Procedure, shortened: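 Plasma of each species incubated at 37 °C with compound at 5 µM initial, 1% DMSO, n=2. Simvastatin and eucatropine run as controls. Aliquots taken at 0, 5, 15, 30 and 60 min and quenched with acetonitrile containing internal standard, then analysed by LC-MS/MS.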

[36] = Volume of distribution in mouse plasma at 1.25 mg/kg, iv by LC-MS/MS analysis; assay type: ADME, organism-based
[37] = Metabolic stability in mouse hepatocytes assessed as compound disappearance measured after 2 hrs by LC-MS/MS analysis; assay type: ADME, cell-based, Hepatocyte; conditions: read-out: Drug degradation
Procedure, shortened: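 Cryopreserved mouse hepatocytes incubated with an initial 10 µM test item (DMSO stock) in Celsis InVitro HI medium, pH 7.4, 37 °C. Cell viability checked by Trypan blue. Sampled at 0 and 120 min and stopped with an equal volume of acetonitrile. Analysed by UPLC/Q-TOF-MS.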

[38] = test system: Hepatocyte; test: Drug level in mouse hepatocytes treated with 3-beta-(N-Acetyl-L-cysteine methyl ester)-2a-beta,3-dihydrogaliellalactone measured after 2 hrs by UPLC-MS analysis; assay type: ADME, cell-based
Procedure, shortened: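 Cryopreserved mouse hepatocytes in Celsis InVitro HI medium, pH 7.4, 37 °C, with 10 µM initial compound from DMSO stock. Sampled at 0 and 120 min, quenched with an equal volume of acetonitrile, analysed by UPLC/Q-TOF-MS. Viability checked by Trypan blue.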

[39] = Apparent half life in mouse plasma at 10 mg/kg, po by LC-MS/MS analysis; assay type: ADME, organism-based; conditions: read-out: t1/2(app); procedure, shortened: as §1
[40] = Half life of compound in acidic buffer at pH 1.2 at 10 uM by LC-MS analysis; assay type: physicochemical; procedure, shortened: as §2

Cmax [1]: 1102 ng/mL
AUC [2]: 155 µg/mL/min
Tmax [3]: 0.25 h
AUCt [4]: 150 µg/mL/min
t1/2(app) [5]: 1.8 h
Compound: COC(=O)[C@H](CCS[C@H]1C2C(=O)O[C@@H]3CC[C@H](C[C@@H]1C)[C@]23O)NC(C)=O (stereo not given in full)

half-life at 10 µM [6]: > 2.5 h
Compound: CC(=O)N[C@@H](CS[C@H]1C2C(=O)O[C@@H]3CC[C@H](C[C@@H]1C)[C@]23O)C(N)=O (stereo not given in full)
IC50 [7]: 9.2 µM

Cmax [1]: 263 ng/mL
AUC [2]: 22 µg/mL/min
Tmax [3]: 0.5 h
AUCt [4]: 20 µg/mL/min
t1/2(app) [5]: 1.08 h
Compound: CCOC(=O)[C@H](CS[C@H]1C2C(=O)O[C@@H]3CC[C@H](C[C@@H]1C)[C@]23O)NC(C)=O (stereo not given in full)

Further lines, the molecule ahead of its results:

Compound: COC(=O)[C@H](CS[C@H]1C2C(=O)O[C@@H]3CC[C@H](C[C@@H]1C)[C@]23O)NC(=O)OC(C)(C)C (stereo not given in full)
Cmax [1]: 52 ng/mL
AUC [2]: 17 µg/mL/min
half-life at 10 µM [6]: > 2.5 h
Tmax [3]: 0.25 h
AUCt [4]: 11 µg/mL/min
t1/2(app) [5]: 5.8 h

Compound: C[C@H]1C[C@H]2CC[C@H]3OC(=O)C([C@@H]1Sc1ccccc1)[C@@]23O (stereo not given in full)
Cmax [1]: 478 ng/mL
AUC [2]: 41 µg/mL/min
Tmax [3]: 0.25 h
AUCt [4]: 36 µg/mL/min
t1/2(app) [5]: 3.17 h

Compound: C[C@@H]1C=C2C(=O)O[C@@H]3CC[C@H](C1)[C@]23O
Tmax [8]: 5 min
Activity [9]: inactive
AUC [10]: 372 µg/mL/min
AUCt [11]: 351 µg/mL/min
clearance [12]: 7.3 mL/min/kg
half-life [13]: 2.4 h
AUC [14]: 6 µg/mL/min
half-life [15]: 2.17 h
Cmax [16]: 2960 ng/mL
inhibition [17]: inactive
Activity [18]: Active
Stability [19]: Stable
half-life at 10 µM [6]: > 9.8 h
inhibition [20]: inactive
Ratio [21]: 2
inhibition [22]: Active
AUCt [23]: 5 µg/mL/min
AUC [24]: 171 µg/mL/min
solubility [25]: 143 µM (≈ 27.8 µg/mL)
Drug metabolism [26]: metabolite_detected
AUCt [27]: 159 µg/mL/min
Tmax [28]: 5 min
inhibition [29]: Active
Activity [30]: Active
Activity [31]: inactive
Cmax [32]: 5520 ng/mL
Papp A→B at 2 h, 20 µM [33]: 65.9 ×10⁻⁶ cm/s
half-life [34]: 1.23 h
half-life at 5 µM [35]: 1.23 h
Vd [36]: 1.4 L/kg
IC50 [7]: 3.02 µM
metabolised at 2 h [37]: 45%
Drug metabolism [38]: metabolite_detected
half-life [39]: 1.48 h

Compound: C[C@H]1C[C@H]2CC[C@H]3OC(=O)C([C@@H]1SC[C@H](N)C(=O)O)[C@@]23O (stereo not given in full)
half-life at 10 µM [6]: 0.233 h
IC50 [7]: 2.66 µM
half-life at 10 µM [40]: > 2.5 h
